We go through 96 compounds from ChEMBL document CHEMBL4513216, “Probing the Open Global Health Chemical Diversity Library for Multistage-Active Starting Points for Next-Generation Antimalarials” (ACS Infect Dis, 2020).

The data set in a line: Toxicity liver stage against HepG2, at 10uM. The format is cell-based. More on the design: test concentration 10 uM, cell line HepG2-A16-CD81EGFP. Particulars: human, HepG2-A16-CD81EGFP cells; read-out: INHIBITION
An outline of the steps: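 Uninfected HepG2-A16-CD81EGFP cells, 3 × 10^3 per well, 1536-well, plated on prespotted compound at 10 μM final, parasite-free screening media added to match infected plates; puromycin 10 μM positive, DMSO 0.5% negative; run in parallel with 48 h PbLuc assay at 37 °C, 5% CO2; viability by CellTiter-Glo luminescence, normalized to controls.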
As to `Cc1cc(C)c(S(N)(=O)=O)cc1C(=O)NCCN1CCCCC1`, the cytotoxicity at 10 µM was -5.52%.
Consider `Cc1cccc(CN2CCc3onc(CO)c3C2)n1`, for which the cytotoxicity at 10 µM is 6.81%.
The value for `CN(Cc1ccco1)C(=O)Nc1cc(C(F)(F)F)c[nH]c1=O` was 2.79%; that for `CN(CCc1cccs1)C(=O)Nc1ccc2c(c1)C(=O)N(C)CC2` was -5.44%.
With `O=C(NCCCn1ccnc1)c1csc2c1CCCC2` the figure was -2.96%.
With `Cn1cc(-c2csc(N3CCN(C(=O)OC(C)(C)C)CC3)n2)cn1` the figure was 23.2%.
Regarding `COCCN1CCN(C(=O)C2CC=CC2)Cc2cccnc21`, the cytotoxicity at 10 µM was -11.1%.
With `Cc1sc2nc(CCN)nc(N3CCN(S(C)(=O)=O)CC3)c2c1C` the figure was -32%; with `CC(C)(C)n1ncc2c1NC(=O)CC2c1ccc(C#N)cc1` (stereo unspecified), -1.26%; with `CC(C)(C)c1ccc(-n2ncc3c2CCCC3N)cc1` (stereo unspecified), -0.711%.
The value for `CC(=O)N1CCN(CC(N)=O)CC(COc2ccccc2)C1` (stereo unspecified) was -28.7%.
Regarding `CCNc1ncc(C(=O)NCCCc2ccncc2)cn1`, the cytotoxicity at 10 µM is 0.562%.
Take `O=S(=O)(Nc1ccc(Oc2ccc3c(c2)OCO3)cc1)N1CCCCC1`: the cytotoxicity at 10 µM was -29.3%.
The value for `CCCC(C)Sc1nnnn1C1CCOCC1` (stereo unspecified) was 2.3%.
With `CCn1cc2c(n1)C(COCC1CC1)CN(C(=O)c1cc(C)on1)C2` (stereo unspecified) the figure was 17.8%.
For the compound `Cc1ccsc1[C@@H]1CCN(C(=O)Cc2ccc(O)cc2)C[C@H]1O`, the cytotoxicity at 10 µM was -2.59%.
For the compound `COCC(=O)NCc1cccnc1-n1cnc2ccccc21`, the cytotoxicity at 10 µM is -2.8%.
With `COc1ccc(OC)c(S(=O)(=O)NC(=O)C(C)OC)c1` (stereo unspecified) the figure was -1.2%; with `COc1nc2cc(C)ccc2cc1CN(C)Cc1n[nH]c2c1CCCC2`, 4.03%.
Consider `O=C(NC[C@H]1OC[C@@H](NC2CCC2)[C@@H]1O)c1cccs1`, for which the cytotoxicity at 10 µM was found to be 1.76%.
For `O=C(c1ccoc1)N1CCC2(C1)CN(c1ncc(F)cn1)C2`, the cytotoxicity at 10 µM was -0.472%.
Turning to `c1ccc2c(c1)SCCC2NCc1ccc(N2CCOCC2)cc1` (stereo unspecified), the cytotoxicity at 10 µM is -4.86%.
With `Cc1ccc(N2CCCC3(CCCC(=O)N3)C2)nn1` (stereo unspecified) the figure was -1.52%; with `CC(=O)N1[C@H](CN(C)C)C[C@@H]2CN(C(=O)c3cccn3C)CC[C@@H]21`, 2.53%; with `Cc1ccc(S(=O)(=O)N2CCn3nc(C)nc3C2)c(Cl)c1`, 5.09%.
The value for `COc1cccc(-c2n[nH]c3c2CN(C(=O)c2oc(C)cc2C)CC3)c1` was -3.17%; that for `O=S(=O)(C1CC1)N1CCO[C@@H]2CC(COCc3cccnc3)C[C@H]21` (stereo partly specified) was 7.01%; that for `O=C(Cc1ccsc1)N1CCC[C@@H]1Cn1c(=O)oc2ccccc21` was 4.53%.
The value for `NC(=O)c1cn[nH]c1C1CCCN1C(=O)c1cnccn1` (stereo unspecified) was -6.17%; that for `Cn1nnc2c1CCN(S(C)(=O)=O)C2COCc1ccccc1` (stereo unspecified) was -100%.
As to `N#CCCn1nc(C(F)(F)F)c2c1CCCC2`, the cytotoxicity at 10 µM is -11.9%.
With `CS(=O)(=O)CC(=O)N(CCN1CCOCC1)Cc1ccco1`, the cytotoxicity at 10 µM was 3.11%.
With `Cc1ccc(CC(=O)N2CCOCC2c2c(C)n[nH]c2C)cc1` (stereo unspecified) the figure was 5.12%; with `CCn1c(C2CCCN(Cc3cccc4cnccc34)C2)nn(C)c1=O` (stereo unspecified), -6.29%; with `CCOCCCC(=O)Nc1cccnc1-n1ccnc1C`, 9.21%.
In the case of `CN(C)S(=O)(=O)N1C[C@H]2CC[C@@H](C1)N(Cc1ccc3nsnc3c1)C2`, the cytotoxicity at 10 µM was -7.7%.
With `CCn1ncc(C(=O)NCCc2nc(-c3ccncc3)n[nH]2)c1C` the figure was 6.87%; with `CN1C[C@@H](NC(=O)c2cc(F)cc(F)c2)C[C@H]1C(=O)NCc1ncc[nH]1`, -6.25%.
Regarding `CN(C)CCCn1ccc(-c2cccc(-c3cncnc3)c2)n1`, the cytotoxicity at 10 µM worked out at 2.51%.
The value for `COc1cc2nc(NCc3scnc3C)nc(N)c2cc1OC` was 6.34%; that for `CC(C)c1nccc(CN2CCC(c3nc4ccccc4n3C)CC2)n1` was 7.23%; that for `CCc1nnc(CN2CCC(c3nc4cc(Cl)ccc4o3)CC2)o1` was -0.956%.
Turning to `CC(C)(C(=O)NCCC(=O)O)c1cccc(Br)c1`, the cytotoxicity at 10 µM was found to be 7.01%.
Consider `O=C([C@H]1COC[C@H]2CN(C3CCOCC3)C[C@H]21)N1CCC(F)CC1`, for which the cytotoxicity at 10 µM is -112%.
The value for `Cn1cc(C(=O)NC[C@@H]2OC[C@H]3CN(S(C)(=O)=O)CC[C@H]32)cn1` was -9.12%.
With `COCC(=O)Nc1ccc(-c2noc([C@@H]3CCCN3CC(C)C)n2)cn1` the figure was 5.82%; with `Cc1cc(C)nc(Nc2nccnc2C2CCCN(C(C)C)C2)n1` (stereo unspecified), -6.15%; with `Cc1ccc(C(=O)N2C[C@@H]3CN(S(C)(=O)=O)CCO[C@@H]3C2)o1`, -2.42%.
With `CC(c1ccc(F)c(F)c1)N1CCN(Cc2nccn2C)CC1` (stereo unspecified) the figure was -2.76%; with `CC(C)COC(=O)N1[C@@H](c2ccco2)[C@@H](CO)C[C@]12CCCCNC2=O`, 1.19%.
`Cc1ccccc1N1CCN(C(=O)c2ccc[nH]2)C(C)C1` (stereo unspecified): the cytotoxicity at 10 µM was -8.68%.
With `CC(C)N(Cc1ccccn1)S(=O)(=O)N1CCCC1c1ccco1` (stereo unspecified) the figure was -3.92%; with `O=C(CCC1CCCC1)NCCn1nc(C2CCNC2)c2cccnc21` (stereo unspecified), -2.83%.
Take `CCn1cc(CN2CCCN(C(=O)CCc3ccncc3)CC2)cn1`: the cytotoxicity at 10 µM is -11.1%.
Take `CC(=O)c1ccn(CC(=O)Nc2nn(CC3CC3)c3ccccc23)n1`: the cytotoxicity at 10 µM was found to be 9.34%.
The value for `CN(CC1CC1)C(=O)c1cc2c(c(S(N)(=O)=O)c1)CCC2` was -51.1%; that for `CC(C)CCN1CCNC(=O)C1CC(=O)NCCc1cc(O)ncn1` (stereo unspecified) was -0.806%.
The value for `COCCOc1ccc(CNC2CCc3ncnn3C2)cc1OC` (stereo unspecified) was -7.2%; that for `CCN1CCC2(CCC1=O)CN(c1nccc(N)n1)CCN2C` (stereo unspecified) was 0.562%; that for `Cc1cc(C2CCNCC2)nc(-c2ccsc2)n1` was -1.97%.
For the compound `COCCN1CCC2(COCCN(C(=O)Cc3cccs3)C2)C1` (stereo unspecified), the cytotoxicity at 10 µM is 4.29%.
On to `CCCc1nnsc1C(=O)NCC1CCN(C(=O)c2ccncc2)CC1`, for which the cytotoxicity at 10 µM was 16.2%.
The value for `CC(C)C(=O)N1CCCC(c2ncncc2-c2ccncc2)C1` (stereo unspecified) was -6.62%.
As for `Cc1ccc(N2CCCC(NCc3ccc(-n4ccnc4)cc3)C2)nn1` (stereo unspecified), the cytotoxicity at 10 µM was -8.44%.
Take `Cc1ccc(CN2Cc3nnn(C)c3C(COCC3CC3)C2)o1` (stereo unspecified): the cytotoxicity at 10 µM is -4.7%.
With `O=C(c1c(F)cc(Br)cc1F)N1CCc2cnccc21`, the cytotoxicity at 10 µM was -10.1%.
In the case of `COCCN1C[C@@H]2CC[C@H]1CN(CC(=O)Nc1ccn(C)n1)C2`, the cytotoxicity at 10 µM was -8.39%.
`CC(C)N(C)CCNC(=O)N1CCN(Cc2ccon2)CC1`: the cytotoxicity at 10 µM is -1.58%.
The value for `Cc1noc(CCCNS(=O)(=O)N2CCCC2c2ccco2)n1` (stereo unspecified) was -7.88%.
The value for `Cn1ncnc1-c1ccnc(NCc2ccncc2)n1` was -3.89%; that for `Cc1noc(-c2ccc(N3CCCC(C(=O)N4CCSCC4)C3)nc2)n1` (stereo unspecified) was -2.45%.
As to `CC(C)NC(=O)CCNC(=O)CCc1cc(Br)cs1`, the cytotoxicity at 10 µM was -3.16%.
Regarding `COC(C)c1nc(CN2CCCNCC2)cs1` (stereo unspecified), the cytotoxicity at 10 µM is -3.78%.
The value for `CCCN1CCN(Cc2nccn2CC)C(C)C1` (stereo unspecified) was 8.14%; that for `O=C(c1cccnc1N1CCOC(c2ccc(Cl)cc2)C1)N1CCCC1` (stereo unspecified) was 7.21%.
The value for `Cc1nn(CCO)c(C)c1CNC1CCC(C)(C)c2ccccc21` (stereo unspecified) was -3.34%; that for `Cc1ccccc1CCCN1CCS(=O)(=O)CC1C` (stereo unspecified) was 1.57%; that for `COc1ncnc2c1CCN(C(=O)Cc1cccc(F)c1)CC2` was 3.88%.
Turning to `Cc1ccc(C(=O)N2CCO[C@H]3[C@H](OCCN(C)C)CC[C@@H]32)cn1`, the cytotoxicity at 10 µM came out at 4.85%.
On to `Cc1cnn(CCC(=O)N2CCN(C(=O)C3CC3)[C@@H]3CS(=O)(=O)C[C@@H]32)c1`, for which the cytotoxicity at 10 µM was 0.168%.
Turning to `O=C(c1csc(-c2cccs2)n1)N1CCCC1Cn1cccn1` (stereo unspecified), the cytotoxicity at 10 µM is -4.69%.
For the compound `CN(Cc1cccs1)C(=O)CN1CCOC(Cn2cncn2)C1` (stereo unspecified), the cytotoxicity at 10 µM is -23.7%.
The value for `Clc1ccc(-c2c[nH]c([C@@H]3COCCN3)n2)cc1` was -10.1%; that for `CCOCc1cnc2n1CCN(Cc1scnc1C)C2C` (stereo unspecified) was 8.85%.
Take `CC(C)COC(C)C(=O)NCc1cc(F)cc(F)c1` (stereo unspecified): the cytotoxicity at 10 µM amounted to 3.37%.
`O=C(CCCN1C(=O)CCC1=O)NCC1(c2ccccc2)CCC1`: the cytotoxicity at 10 µM was -17.1%.
The value for `Cc1ncnc2c1CCN(C(=O)c1cccnc1)CC2` was 8.36%.
With `Cc1cc2c(c(-c3cncc(C(=O)N4CCCC4)n3)c1)OC(CN)C2` (stereo unspecified) the figure was -45.7%; with `Cn1cc(CCNCc2cc(Cl)c3c(c2)OCCO3)cn1`, -9.69%.
For the compound `Cn1cc(-c2csc(N3CCOCC3)n2)cn1`, the cytotoxicity at 10 µM amounted to 0.469%.
Take `CC(C)N1CCC2(CC1)CC(c1cccnc1)C(=O)N2` (stereo unspecified): the cytotoxicity at 10 µM is -67.2%.
As to `CCN(CC)CCCC(C)NC(=O)c1cccnc1-n1cccn1` (stereo unspecified), the cytotoxicity at 10 µM was -0.595%.
On to `COc1ccc(CCN2CC(NCc3ncc[nH]3)CC2=O)cc1` (stereo unspecified), for which the cytotoxicity at 10 µM came to 0.749%.
Turning to `COc1ccc(OC)c(C(O)CNC(=O)Nc2cc(C)nn2C)c1` (stereo unspecified), the cytotoxicity at 10 µM is -9.86%.
Turning to `Cc1ccc(-c2noc(CCC3CCN(C)CC3)n2)nn1`, the cytotoxicity at 10 µM was -5.79%.
With `O=C(NC1CCCC1)N1CC[C@H]2[C@H]1CCN2c1nncs1` the figure was -7.73%.
